# Data published in ChEMBL document CHEMBL3400013, “Synthesis and biological activity evaluation of hydrazone derivatives based on a Tröger's base skeleton” (Bioorg Med Chem, 2015).
# Calls of active or inactive are those of the source. The rule behind the calls is not given here.
# Tested on: BJ
# Test: Selectivity index, ratio of IC50 for human BJ cells to IC50 for human K562 cells
# Format: functional
# Conditions: not given
row,SMILES,Ratio IC50
1,COc1ccc(O)c(/C=N/NC(=O)c2ccc3c4c(ccc3c2)N2Cc3c(ccc5cc(C(=O)N/N=C/c6cc(OC)ccc6O)ccc35)N(C4)C2)c1,357.2

# Tested on: Nucleic Acid
# Test: Binding affinity to DNA (unknown origin) assessed as DNA intercalation by UV-visible spectrophotometry in presence of Zn2+
# Format: nucleic-acid assay
# Conditions: not given
row,SMILES,Activity
1,COc1ccc(O)c(/C=N/NC(=O)c2ccc3c4c(ccc3c2)N2Cc3c(ccc5cc(C(=O)N/N=C/c6cc(OC)ccc6O)ccc35)N(C4)C2)c1,Active

# Tested on: BJ
# Test: Selectivity index, ratio of IC50 for human BJ cells to IC50 for human K562-TAX cells
# Format: functional
# Conditions: not given
row,SMILES,Ratio IC50
1,COc1ccc(O)c(/C=N/NC(=O)c2ccc3c4c(ccc3c2)N2Cc3c(ccc5cc(C(=O)N/N=C/c6cc(OC)ccc6O)ccc35)N(C4)C2)c1,137.7

# Tested on: CCRF-CEM
# Test: Cell cycle arrest in human CCRF-CEM cells assessed as accumulation at S phase at 5 times IC50 after 24 hrs by propidium iodide staining-based flow cytometry
# Format: functional
# Conditions: not given
# How it was run: (§1)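 Cells were then fixed in 70% ethanol, washed in hypotonic citrate buffer, treated with RNase (50 µg/mL) and stained with propidium iodide. Flow cytometry used a 488 nm laser. Apoptosis was scored as the percentage of particles with propidium content below G0/G1.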
row,SMILES,Activity
1,COc1ccc(O)c(/C=N/NC(=O)c2ccc3c4c(ccc3c2)N2Cc3c(ccc5cc(C(=O)N/N=C/c6cc(OC)ccc6O)ccc35)N(C4)C2)c1,48.55%

# Tested on: BJ
# Test: Selectivity index, ratio of IC50 for human BJ cells to IC50 for human CCRF-CEM cells
# Format: functional
# Conditions: pooled result: one value given for 2 cell lines, strains, targets or settings
row,SMILES,Ratio IC50
1,COc1ccc(O)c(/C=N/NC(=O)c2ccc3c4c(ccc3c2)N2Cc3c(ccc5cc(C(=O)N/N=C/c6cc(OC)ccc6O)ccc35)N(C4)C2)c1,162.3

# Tested on: CCRF-CEM
# Test: Cell cycle arrest in human CCRF-CEM cells assessed as accumulation at G0/G1 phase at IC50 after 24 hrs by propidium iodide staining-based flow cytometry
# Format: functional
# Conditions: not given
# How it was run: as §1
row,SMILES,Activity
1,COc1ccc(O)c(/C=N/NC(=O)c2ccc3c4c(ccc3c2)N2Cc3c(ccc5cc(C(=O)N/N=C/c6cc(OC)ccc6O)ccc35)N(C4)C2)c1,30%

# Tested on: K562
# Test: Cytostatic activity against human K562 cells after 72 hrs by MTT assay
# Format: functional, cell-based
# Conditions: K562, 72 h
# How it was run: (§2)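 Cells were seeded at 25,000–30,000 per well and pre-incubated for 24 h at 37°C in 5% CO2. Four-fold compound dilutions were added in duplicate and incubated for 72 h. MTT was added for 1–4 h, and formazan was dissolved in 10% aq SDS (pH 5.5) overnight at 37°C. OD was read at 540 nm. IC50 came from dose-response curves, mean ± SD of eight independent experiments.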
row,SMILES,IC50
1,COc1ccc(O)c(/C=N/NC(=O)c2ccc3c4c(ccc3c2)N2Cc3c(ccc5cc(C(=O)N/N=C/c6cc(OC)ccc6O)ccc35)N(C4)C2)c1,80 nM

# Tested on: not listed separately
# Test: Cytostatic activity against human p53-/- HCT116 cells after 72 hrs by MTT assay
# Format: functional, cell-based
# Conditions: HCT-116, 72 h
# How it was run: as §2
row,SMILES,IC50
1,COc1ccc(O)c(/C=N/NC(=O)c2ccc3c4c(ccc3c2)N2Cc3c(ccc5cc(C(=O)N/N=C/c6cc(OC)ccc6O)ccc35)N(C4)C2)c1,60 nM

# Tested on: not listed separately
# Test: Cytostatic activity against human CEM-DNR cells after 72 hrs by MTT assay
# Format: functional, cell-based
# Conditions: not given
# How it was run: as §2
row,SMILES,IC50
1,COc1ccc(O)c(/C=N/NC(=O)c2ccc3c4c(ccc3c2)N2Cc3c(ccc5cc(C(=O)N/N=C/c6cc(OC)ccc6O)ccc35)N(C4)C2)c1,2140 nM

# Tested on: Staphylococcus aureus
# Test: Antimicrobial activity against methicillin-resistant Staphylococcus aureus MRSA 4591 up to 200 uM after 24 to 48 hrs by broth microdilution method
# Format: functional, organism-based
# Conditions: not given
row,SMILES,Activity
1,COc1ccc(O)c(/C=N/NC(=O)c2ccc3c4c(ccc3c2)N2Cc3c(ccc5cc(C(=O)N/N=C/c6cc(OC)ccc6O)ccc35)N(C4)C2)c1,inactive

# Tested on: K562
# Test: Selectivity index, ratio of IC50 for human MRC5 cells to IC50 for human K562 cells
# Format: functional
# Conditions: not given
row,SMILES,Ratio IC50
1,COc1ccc(O)c(/C=N/NC(=O)c2ccc3c4c(ccc3c2)N2Cc3c(ccc5cc(C(=O)N/N=C/c6cc(OC)ccc6O)ccc35)N(C4)C2)c1,357.2

# Tested on: not listed separately
# Test: Cytostatic activity against human HCT116 cells after 72 hrs by MTT assay
# Format: functional, cell-based
# Conditions: HCT-116, 72 h
# How it was run: as §2
row,SMILES,IC50
1,COc1ccc(O)c(/C=N/NC(=O)c2ccc3c4c(ccc3c2)N2Cc3c(ccc5cc(C(=O)N/N=C/c6cc(OC)ccc6O)ccc35)N(C4)C2)c1,50 nM

# Tested on: Escherichia coli
# Test: Antimicrobial activity against Escherichia coli CCM 3954 up to 200 uM after 24 to 48 hrs by broth microdilution method
# Format: functional, organism-based
# Conditions: not given
row,SMILES,Activity
1,COc1ccc(O)c(/C=N/NC(=O)c2ccc3c4c(ccc3c2)N2Cc3c(ccc5cc(C(=O)N/N=C/c6cc(OC)ccc6O)ccc35)N(C4)C2)c1,inactive

# Tested on: Escherichia coli
# Test: Antimicrobial activity against multidrug-resistant Escherichia coli C/16702 up to 200 uM after 24 to 48 hrs by broth microdilution method
# Format: functional, organism-based
# Conditions: not given
row,SMILES,Activity
1,COc1ccc(O)c(/C=N/NC(=O)c2ccc3c4c(ccc3c2)N2Cc3c(ccc5cc(C(=O)N/N=C/c6cc(OC)ccc6O)ccc35)N(C4)C2)c1,inactive

# Tested on: not listed separately
# Test: Cytostatic activity against human K562-TAX cells after 72 hrs by MTT assay
# Format: functional, cell-based
# Conditions: not given
# How it was run: as §2
row,SMILES,IC50
1,COc1ccc(O)c(/C=N/NC(=O)c2ccc3c4c(ccc3c2)N2Cc3c(ccc5cc(C(=O)N/N=C/c6cc(OC)ccc6O)ccc35)N(C4)C2)c1,210 nM

# Tested on: BJ
# Test: Selectivity index, ratio of IC50 for human BJ cells to IC50 for human HCT116 cells
# Format: functional
# Conditions: not given
row,SMILES,Ratio IC50
1,COc1ccc(O)c(/C=N/NC(=O)c2ccc3c4c(ccc3c2)N2Cc3c(ccc5cc(C(=O)N/N=C/c6cc(OC)ccc6O)ccc35)N(C4)C2)c1,622.3

# Tested on: not listed separately
# Test: Metal chelating activity of the compound assessed as formation of Ni2+ complex by UV-vis spectrometry
# Format: physicochemical
# Conditions: not given
row,SMILES,Activity
1,COc1ccc(O)c(/C=N/NC(=O)c2ccc3c4c(ccc3c2)N2Cc3c(ccc5cc(C(=O)N/N=C/c6cc(OC)ccc6O)ccc35)N(C4)C2)c1,Active

# Tested on: CCRF-CEM
# Test: Cell cycle arrest in human CCRF-CEM cells assessed as accumulation at G0/G1 phase at 5 times IC50 after 24 hrs by propidium iodide staining-based flow cytometry
# Format: functional
# Conditions: not given
# How it was run: as §1
row,SMILES,Activity
1,COc1ccc(O)c(/C=N/NC(=O)c2ccc3c4c(ccc3c2)N2Cc3c(ccc5cc(C(=O)N/N=C/c6cc(OC)ccc6O)ccc35)N(C4)C2)c1,39.05%

# Tested on: Candida albicans
# Test: Antifungal activity against Candida albicans up to 200 uM after 24 to 48 hrs by broth microdilution method
# Format: functional, organism-based
# Conditions: not given
row,SMILES,Activity
1,COc1ccc(O)c(/C=N/NC(=O)c2ccc3c4c(ccc3c2)N2Cc3c(ccc5cc(C(=O)N/N=C/c6cc(OC)ccc6O)ccc35)N(C4)C2)c1,inactive

# Tested on: Staphylococcus aureus
# Test: Antimicrobial activity against Staphylococcus aureus CCM 3953 up to 200 uM after 24 to 48 hrs by broth microdilution method
# Format: functional, organism-based
# Conditions: not given
row,SMILES,Activity
1,COc1ccc(O)c(/C=N/NC(=O)c2ccc3c4c(ccc3c2)N2Cc3c(ccc5cc(C(=O)N/N=C/c6cc(OC)ccc6O)ccc35)N(C4)C2)c1,inactive

# Tested on: MRC5
# Test: Cytostatic activity against human MRC5 cells after 72 hrs by MTT assay
# Format: ADME, cell-based
# Conditions: MRC5, 72 h
# How it was run: as §2
row,SMILES,IC50
1,COc1ccc(O)c(/C=N/NC(=O)c2ccc3c4c(ccc3c2)N2Cc3c(ccc5cc(C(=O)N/N=C/c6cc(OC)ccc6O)ccc35)N(C4)C2)c1,110 nM

# Tested on: CCRF-CEM
# Test: Induction of apoptosis in human CCRF-CEM cells assessed as mitotic cells at 5 times IC50 after 24 hrs by pH3Ser10+ labeling-based flow cytometry
# Format: functional
# Conditions: not given
row,SMILES,Activity
1,COc1ccc(O)c(/C=N/NC(=O)c2ccc3c4c(ccc3c2)N2Cc3c(ccc5cc(C(=O)N/N=C/c6cc(OC)ccc6O)ccc35)N(C4)C2)c1,0.67%
